Reference: ChEMBL document CHEMBL2046406 (J Med Chem, 2012)
Activity calls are given as the source filed them. No cut-off for these calls is given here.

Experiments:
Mu-type opioid receptor [1] = biological target: T1, Mu-type opioid receptor (Homo sapiens, UniProt P35372); assay: biochemical; assay type: cell-based, CHO
[2] = biological target: T2, Kappa-type opioid receptor (Homo sapiens, UniProt P41145); assay: Antagonist activity at human kappa opioid receptor expressed in CHO cells assessed as inhibition of U50488-induced […]GTPgammaS binding after 60 mins by scintillation counting; assay type: functional, cell-based
How it was run: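 κ antagonism: hKOR-CHO membranes incubated with compound plus 100 nM U50,488.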

[3] = biological target: T2, Kappa-type opioid receptor; assay: biochemical; assay type: cell-based, CHO
Mu-type opioid receptor [4] = biological target: T1, Mu-type opioid receptor; assay: Agonist activity at human mu opioid receptor expressed in CHO cells assessed as stimulation of […]GTPgammaS binding after 60 mins by scintillation counting; assay type: functional, cell-based
Homo sapiens [5] = species on record: Homo sapiens; assay: Selectivity index, ratio of inhibition of human mu opioid receptor to inhibition of human kappa opioid receptor
Mu-type opioid receptor [6] = biological target: T1, Mu-type opioid receptor; assay: Agonist activity at human mu opioid receptor expressed in CHO cells assessed as stimulation of […]GTPgammaS binding after 60 mins by scintillation counting relative to control; assay type: functional, cell-based
Mu-type opioid receptor [7] = biological target: T1, Mu-type opioid receptor; assay: Antagonist activity at human mu opioid receptor expressed in CHO cells assessed as inhibition of DAMGO-induced […]GTPgammaS binding after 60 mins by scintillation counting relative to control; assay type: functional, cell-based
[8] = biological target: T2, Kappa-type opioid receptor; assay: Agonist activity at human kappa opioid receptor expressed in CHO cells assessed as stimulation of […]GTPgammaS binding after 60 mins by scintillation counting; assay type: functional, cell-based
[9] = biological target: T2, Kappa-type opioid receptor; assay: Agonist activity at human kappa opioid receptor expressed in CHO cells assessed as stimulation of […]GTPgammaS binding after 60 mins by scintillation counting relative to control; assay type: functional, cell-based
How it was run: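 Membranes from CHO cells stably expressing human KOR (15 μg protein per tube) or MOR (7.5 μg protein per tube). Nonspecific binding with 10 μM GTPγS. Filtration, then scintillation counting. Triplicate, at least three experiments.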

Homo sapiens [10] = species on record: Homo sapiens; assay: Selectivity index, ratio of inhibition of human delta opioid receptor to inhibition of human kappa opioid receptor
[11] = biological target: T3, Delta-type opioid receptor (Homo sapiens, UniProt P41143); assay: Displacement of [3H]-naltrindole from human delta opioid receptor expressed in CHO cells after 3 hrs by scintillation counting; assay type: cell-based
How it was run: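 CHO membranes expressing human KOR or DOR incubated with radioligand and 12 compound concentrations in 1 mL 50 mM Tris-HCl, pH 7.5, at 25 °C. […] Nonspecific binding with 10 μM naloxone. Three experiments in triplicate.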

Mu-type opioid receptor [12] = biological target: T1, Mu-type opioid receptor; assay: Antagonist activity at human mu opioid receptor expressed in CHO cells assessed as inhibition of DAMGO-induced […]GTPgammaS binding after 60 mins by scintillation counting; assay type: functional, cell-based
Homo sapiens [13] = species on record: Homo sapiens; assay: Selectivity index, ratio of inhibition of human kappa opioid receptor to inhibition of human mu opioid receptor
[14] = Displacement of [3H]-naltrindole from human delta opioid receptor expressed in CHO cells after 3 hrs by scintillation counting
Homo sapiens [15] = species on record: Homo sapiens; assay: Selectivity index, ratio of inhibition of human delta opioid receptor to inhibition of human mu opioid receptor
[16] = biological target: T3, Delta-type opioid receptor; assay: Displacement of [3H]-naltrindole from human delta opioid receptor expressed in CHO cells at 10 uM after 3 hrs by scintillation counting; assay type: cell-based
[17] = biological target: T2, Kappa-type opioid receptor; assay: Displacement of [3H]-U69,593 from human kappa opioid receptor expressed in CHO cells at 10 uM after 60 mins by scintillation counting; assay type: cell-based

T1 sequence (P35372 whole entry): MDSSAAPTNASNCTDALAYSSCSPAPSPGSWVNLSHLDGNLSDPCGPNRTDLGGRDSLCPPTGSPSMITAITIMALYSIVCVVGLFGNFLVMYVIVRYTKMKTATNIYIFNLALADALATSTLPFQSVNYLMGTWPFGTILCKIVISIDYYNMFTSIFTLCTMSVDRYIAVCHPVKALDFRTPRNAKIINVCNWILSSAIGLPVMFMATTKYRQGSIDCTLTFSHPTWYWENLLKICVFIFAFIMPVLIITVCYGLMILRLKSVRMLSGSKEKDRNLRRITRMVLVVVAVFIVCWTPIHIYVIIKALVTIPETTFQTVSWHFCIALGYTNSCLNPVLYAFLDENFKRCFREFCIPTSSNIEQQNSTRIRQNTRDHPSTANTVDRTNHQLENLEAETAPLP
T3 sequence (P41143 whole entry): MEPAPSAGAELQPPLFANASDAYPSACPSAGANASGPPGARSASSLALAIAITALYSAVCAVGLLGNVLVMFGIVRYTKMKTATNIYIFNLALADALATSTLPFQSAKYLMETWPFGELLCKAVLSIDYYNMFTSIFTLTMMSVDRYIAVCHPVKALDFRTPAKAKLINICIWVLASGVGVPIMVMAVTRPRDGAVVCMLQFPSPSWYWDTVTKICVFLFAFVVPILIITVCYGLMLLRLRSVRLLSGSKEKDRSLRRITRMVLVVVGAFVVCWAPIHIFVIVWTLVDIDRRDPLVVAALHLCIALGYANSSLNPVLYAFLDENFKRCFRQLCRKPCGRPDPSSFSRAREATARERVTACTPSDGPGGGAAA
T2 sequence (P41145 whole entry): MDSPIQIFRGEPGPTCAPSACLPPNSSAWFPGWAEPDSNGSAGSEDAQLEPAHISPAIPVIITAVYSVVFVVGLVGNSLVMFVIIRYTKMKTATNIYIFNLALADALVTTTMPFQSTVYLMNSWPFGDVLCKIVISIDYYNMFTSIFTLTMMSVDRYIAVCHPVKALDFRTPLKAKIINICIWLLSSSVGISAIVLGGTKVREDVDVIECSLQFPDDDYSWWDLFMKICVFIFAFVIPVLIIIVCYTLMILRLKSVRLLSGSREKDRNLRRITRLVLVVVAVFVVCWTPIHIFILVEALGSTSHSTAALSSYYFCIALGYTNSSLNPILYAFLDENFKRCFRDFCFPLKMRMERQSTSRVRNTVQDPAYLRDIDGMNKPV

Oc1ccccc1CNc1ccc2c(c1)[C@@]13CCCC[C@H]1[C@@H](C2)N(CC1CC1)CC3
Ki (Mu-type opioid receptor [1]): 1.9 nM | Activity [2]: inactive | Ki [3]: 0.26 nM | EC50 (Mu-type opioid receptor [4]): 8.8 nM | Selectivity ratio (Homo sapiens [5]): 10 | Emax (Mu-type opioid receptor [6]): 44% | Imax (Mu-type opioid receptor [7]): 47% | EC50 [8]: 2.3 nM | Emax [9]: 110% | Selectivity ratio (Homo sapiens [10]): 150 | Ki [11]: 30 nM | IC50 (Mu-type opioid receptor [12]; read-out: IC50): 160 nM

CN1CC[C@]23CCCC[C@H]2[C@H]1Cc1ccc(N)cc13
Ki (Mu-type opioid receptor [1]): 7.9 nM | Selectivity ratio (Homo sapiens [13]): 190 | Ki [3]: 110 nM | Ki [14]: 1500 nM | Selectivity ratio (Homo sapiens [15]): 14

Nc1ccc2c(c1)[C@@]13CCCC[C@H]1[C@@H](C2)N(CC1CCC1)CC3
Selectivity ratio (Homo sapiens [5]): 2 | Selectivity ratio (Homo sapiens [10]): 100

Nc1ccc2c(c1)[C@@]13CCCC[C@H]1[C@@H](C2)N(CC1CC1)CC3
Selectivity ratio (Homo sapiens [5]): 7 | Selectivity ratio (Homo sapiens [10]): 830

COc1ccc(CNc2ccc3c4c2O[C@H]2[C@@H](O)C=C[C@H]5[C@@H](C3)N(C)CC[C@@]452)cc1
Ki (Mu-type opioid receptor [1]): 60 nM | inhibition [16]: 12% | Selectivity ratio (Homo sapiens [13]): > 160 | Selectivity ratio (Homo sapiens [15]): > 160 | inhibition [17]: 54%

CN1CC[C@]23c4c5ccc(NCc6cccc(O)c6)c4O[C@H]2[C@@H](O)C=C[C@H]3[C@H]1C5
Ki (Mu-type opioid receptor [1]): 7 nM | inhibition [16]: 31% | Ki [3]: 910 nM | EC50 (Mu-type opioid receptor [4]): 550 nM | IC50 (Mu-type opioid receptor [12]; cho): Not Active

Oc1cccc(CNc2ccc3c(c2)C[C@@H]2[C@@H]4CCCC[C@]34CCN2CC2CC2)c1
Ki (Mu-type opioid receptor [1]): 150 nM | inhibition [16]: 46% | Activity [2]: inactive | Ki [3]: 0.99 nM | Selectivity ratio (Homo sapiens [5]): 150 | EC50 [8]: 27 nM | Emax [9]: 160% | Selectivity ratio (Homo sapiens [10]): > 10000
